MT stabilize HCS: stabilizes microtubules in HeLa cells | HeLa tubulin immunostaining HCS, 24 h; share of cells brighter than vehicle mean+2SD | % tubulin-high responders, % at 10 µM | hit rate 0.83% among 200,000 | AID 2205;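 active = plate Z-score above 3 for both tubulin-high and condensed-nucleus cell shares, with cell loss under 80%, at 10 µM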;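 also: anti alpha tubulin signal scored within the nucleus-defined area of each cell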
bCat nuc transl: beta-catenin nuclear translocation modulation. hit rate 0.3% among 190,000. nuclear translocation activity, % at 5 µM. HeLa beta-catenin nuclear translocation, immunofluorescence imaging;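 active = nuclear translocation activity above 50% at 5 µM, with a well cell count of 50 or more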;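 also: per-cell ratio of nuclear to cytoplasmic median beta-catenin stain intensity; plate controls were DMSO negative control for no effect and GSK-3 inhibitor IX positive control for full effect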
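assay system = human HeLa cells, endogenous beta-catenin | times = compound treatment 24 h, 37°C, 5% CO2 | detection = Anti-beta-catenin immunofluorescence on PFA-fixed, Triton-permeabilized cells, DAPI nuclei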
PGE2 EP2 inh: EP2 receptor (human) inhibition. P43116. C6 glioma cells expressing human EP2, cAMP TR-FRET; cells stimulated with saturating PGE2. inhibition, % at 25 µM. hit rate 0.52% among 260,000. AID 1422;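 active = percent inhibition above 40 after rounding to a whole number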;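 also: rat C6 glioma host cells with rolipram phosphodiesterase inhibitor present; the protocol text gives 20 µM as final concentration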
Target sequence (P43116 whole entry, looked up): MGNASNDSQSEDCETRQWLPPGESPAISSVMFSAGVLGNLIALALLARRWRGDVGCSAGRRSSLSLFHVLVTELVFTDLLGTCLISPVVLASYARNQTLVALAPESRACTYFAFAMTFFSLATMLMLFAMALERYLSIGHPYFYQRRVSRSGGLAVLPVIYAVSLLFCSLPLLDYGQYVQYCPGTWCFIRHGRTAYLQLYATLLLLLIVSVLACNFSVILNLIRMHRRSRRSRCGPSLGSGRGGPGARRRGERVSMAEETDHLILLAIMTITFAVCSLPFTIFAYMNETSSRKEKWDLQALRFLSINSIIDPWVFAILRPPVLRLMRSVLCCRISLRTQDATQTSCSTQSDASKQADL
Tb hexokinase: blocks Trypanosoma brucei hexokinase 1 activity. inhibition, % at 10 µM. hit rate 0.11% among 220,000. recombinant TbHK1, G6PDH-coupled NADH A340;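 active = inhibition of 50% or more in the single-dose primary screen; inactive = inhibition below 50%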
Efa HMGR inh: E. faecalis class II HMG-CoA reductase inhibition; inhibition, % at 10 µM; hit rate 0.41% among 190,000; purified E. faecalis HMGR, NADPH absorbance 340 nm kinetic;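 active = inhibition above a set limit, the median over all tested compounds plus 3 SD, cut at about 9.5% in these data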;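 also: enzyme runs in reverse so mevalonate oxidation gives rising NADPH absorbance; 0% = complete reaction with DMSO and 100% = background rate lacking mevalonate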
EP2 modulator: EP2 receptor (human) modulation. P43116. EP2-expressing cells, cAMP HTRF FRET, PGE2 co-stimulation. induction, % at 25 µM. hit rate 0.83% among 260,000. AID 940;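 active = compounds whose cAMP rise, as percent of the full-agonist control response, exceeds 60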;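 also: rat C6 glioma line stably carrying human EP2 under a CMV promoter; the protocol text gives 20 µM as final concentration; 100% = response of wells given 1 µM PGE2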
Numbers without * were called inactive. The list is not random: actives were taken first. Their share in the collection is about 2.4%.

Screening CCOc1ccc(NS(=O)(=O)c2cc(NC(=O)c3cccc(C)c3)ccc2Cl)cc1 returned MT stabilize HCS 22.6*, bCat nuc transl 12.4, PGE2 EP2 inh 16.7, Tb hexokinase -1.1, Efa HMGR inh -2.6 and EP2 modulator -21.8.
For CCCC(c1nnnn1C1CCCCC1)N(Cc1cc2cccc(C)c2[nH]c1=O)C1CCCC1 (stereo not given) the results were PGE2 EP2 inh 4.3 and EP2 modulator 41.9.
`O=C(O)C(Cc1ccccc1)N1C(=O)CCC1=O` (stereo not given) gave MT stabilize HCS 4.1, bCat nuc transl 0.9, PGE2 EP2 inh -2.5, Tb hexokinase -7.9, Efa HMGR inh 6.5 and EP2 modulator 20.4.
For Cc1cc(C(F)(F)F)n(-c2nc(C(=O)N/N=C/c3ccc(F)cc3)cs2)n1 the results were MT stabilize HCS 49.1*, PGE2 EP2 inh 5.1, Tb hexokinase -4.6, Efa HMGR inh -5.2 and EP2 modulator 8.6.
`CCOC(=O)C(C)On1c(-c2ccc(Cl)cc2)nc2ccc([N+](=O)[O-])cc21` (stereo not given) gave MT stabilize HCS 1.1, bCat nuc transl -5.5, PGE2 EP2 inh 4.9, Tb hexokinase -11.6, Efa HMGR inh -3.2 and EP2 modulator 20.7.
`CCOc1ccc(Nc2nc(Cc3nnc(SCC(=O)NCc4ccco4)n3CC)cs2)cc1` gave MT stabilize HCS 16.5, bCat nuc transl 148.0*, PGE2 EP2 inh 12.0, Tb hexokinase 14.0, Efa HMGR inh -4.3 and EP2 modulator -15.8.
`O=C(COc1ncnc2ccccc12)NCc1noc(-c2ccccc2)n1` gave PGE2 EP2 inh 8.8 and EP2 modulator -27.6.
Screening CCCOC(=O)c1[nH]c2c(c1C)C(=O)CC(c1ccc(OC)c(OC)c1)C2 (stereo not given) returned MT stabilize HCS 2.8, bCat nuc transl -3.8, PGE2 EP2 inh 2.5, Tb hexokinase -6.5, Efa HMGR inh -5.6 and EP2 modulator 28.6.
For Cc1cccc2[nH]c3c(N4CCC5(CC4)OCCO5)ncnc3c12 the results were MT stabilize HCS 38.7*, bCat nuc transl 56.6*, PGE2 EP2 inh 10.4, Tb hexokinase -23.4, Efa HMGR inh -4.8 and EP2 modulator -44.2.
CCCn1c(=O)[nH]c2c(C(N)=O)nc(-c3ccc(F)cc3)nc21 was read as EP2 modulator 7.6.
For Cc1ncc(-c2ccncc2)c(C2CCCN(C(=O)c3ccco3)C2)n1 (stereo not given) the results were EP2 modulator -36.4.
Screening Cc1ccc(/C(O)=C2/C(=O)C(=O)OC2c2ccc(Cl)cc2)cc1 (stereo not given) returned MT stabilize HCS 3.7, bCat nuc transl -1.7, PGE2 EP2 inh 34.9, Tb hexokinase -24.2, Efa HMGR inh -3.0 and EP2 modulator 30.6.
Cc1c(C(=O)OCC(C)C)[nH]c2c1C(=O)CC(c1cccs1)C2 (stereo not given) was read as MT stabilize HCS 13.3*, bCat nuc transl 294.9*, PGE2 EP2 inh 13.2, Tb hexokinase -2.6, Efa HMGR inh -0.9 and EP2 modulator 17.5.
Clc1ccc2c(c1)c1ccccc1n2CN1CCOCC1 was read as MT stabilize HCS 5.8, bCat nuc transl -1.7, PGE2 EP2 inh 7.3, Tb hexokinase -1.8, Efa HMGR inh -2.0 and EP2 modulator 12.9.
For COc1cccc(/C=N/NC(=O)c2csc(-n3nc(C)cc3C(F)(F)F)n2)c1 the results were MT stabilize HCS 42.5*, bCat nuc transl 30.5, PGE2 EP2 inh 7.5, Tb hexokinase -13.0, Efa HMGR inh -0.6 and EP2 modulator -7.3.
`COc1ccc(NC(=O)N(Cc2ccccc2Cl)Cc2cc3cc(OC)ccc3[nH]c2=O)cc1` gave PGE2 EP2 inh 10.2 and EP2 modulator 6.7.
CCC(=O)OCN1C(=O)C=CC1=O was read as PGE2 EP2 inh 82.1* and EP2 modulator -33.1.
`O=C(CSc1nc2ccccc2cc1Cc1ccccc1)Nc1nccs1` gave PGE2 EP2 inh 17.6 and EP2 modulator 63.8*.
Cc1ccc(NC(=O)COC(=O)CCc2ccc(S(=O)(=O)N3CCOCC3)cc2)c(C)c1 was read as MT stabilize HCS 2.3, bCat nuc transl -3.9, PGE2 EP2 inh 6.5, Tb hexokinase 2.6, Efa HMGR inh -0.5 and EP2 modulator 4.3.
For Clc1ccc2c(c1)c1cc(Cl)ccc1n2CN1CCOCC1 the results were MT stabilize HCS 2.5, bCat nuc transl -1.7, PGE2 EP2 inh 1.6, Tb hexokinase 0.1, Efa HMGR inh 3.4 and EP2 modulator 64.4*.
`Nc1cc(-c2cccs2)nn(CC(=O)N2CCCC2)c1=O` gave PGE2 EP2 inh 6.7 and EP2 modulator -9.6.
`COc1ccc2c(Cl)c(C(=O)N/N=C/c3c(C)[nH]c4ccccc34)sc2c1` gave MT stabilize HCS 21.5*, bCat nuc transl 77.5*, PGE2 EP2 inh 9.7, Tb hexokinase -23.2, Efa HMGR inh -5.8 and EP2 modulator -19.7.
For CC1CCCCN1CCNC(=O)C1CCN(S(=O)(=O)N2CCCCC2)CC1 (stereo not given) the results were MT stabilize HCS 3.8, bCat nuc transl -0.9, PGE2 EP2 inh 120.4*, Tb hexokinase -3.3, Efa HMGR inh 0.1 and EP2 modulator 17.1.
CCC(C)(C)NC(=O)C(c1ccncc1)N(C(=O)Cn1nnc2ccccc21)c1ccccc1F (stereo not given) was read as PGE2 EP2 inh 10.7 and EP2 modulator 10.4.
Screening COc1ccc(S(=O)(=O)N(CC(=O)Nc2ccc3c(c2)OCCO3)c2ccc(C)cc2)cc1 returned PGE2 EP2 inh 3.1 and EP2 modulator -5.9.
For CCOc1ncccc1C(=O)N1CCN(c2cc(Cl)ccc2C)CC1 the results were MT stabilize HCS 10.5, bCat nuc transl 84.3*, PGE2 EP2 inh 0.6, Tb hexokinase -11.1, Efa HMGR inh -7.6 and EP2 modulator 3.4.
For CC1=NOC(=O)/C1=C/c1ccc(-c2ccc(Cl)cc2)o1 the results were MT stabilize HCS 1.3, bCat nuc transl 30.2, PGE2 EP2 inh 184.5*, Tb hexokinase 11.1, Efa HMGR inh -6.0 and EP2 modulator -44.7.
CN(C)S(=O)(=O)c1cccc(C(=O)Nc2ccc(S(=O)(=O)N3CCCC3)cc2)c1 was read as MT stabilize HCS 5.8, bCat nuc transl 0.0, PGE2 EP2 inh 3.7, Tb hexokinase -2.5, Efa HMGR inh 13.7* and EP2 modulator -21.4.
Cc1ccc(NC(=O)CSc2nc(C3CC3)nc3sc(C)c(C)c23)c(C)c1 was read as PGE2 EP2 inh 6.5 and EP2 modulator 20.5.
O=S1(=O)N[C@H]2CC[C@H]3NS(=O)(=O)N[C@H]4CC[C@@H](N1)N4S(=O)(=O)N23 was read as PGE2 EP2 inh 45.3* and EP2 modulator 26.8.
`CCOc1ccc2[nH]c(=O)c(CN(C3CCCCC3)S(=O)(=O)c3ccccc3F)cc2c1` gave PGE2 EP2 inh 15.3 and EP2 modulator 9.3.
For Cc1ccc(NC(=O)CSc2nnc(-c3ccncc3)n2C)cc1Cl the results were PGE2 EP2 inh 14.3 and EP2 modulator 18.2.
